Consider three compounds from ChEMBL document CHEMBL5120856, “New salicylic acid derivatives, double inhibitors of glycolate oxidase and lactate dehydrogenase, as effective agents decreasing oxalate production” (Eur J Med Chem, 2022).

The subject of series [1] is Hepatocyte. Put plainly: Inhibition of GO/LDHA in hyperoxaluric-primary hepatocyte isolated from Agxt1 knockdown PH1 C57BL/6 mouse assessed as reduction in extracellular oxalate concentration at 10 uM measured at 48 hrs in the presence of glycolate relative to control. The arrangement: scale not given: the % may be the effect or the level left. Type of series: cell-based. A digest of the protocol: (§1)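 Agxt1-/- mouse primary hepatocytes cultured with 5 mM glycolate, inhibitor at 10 μM; extracellular oxalate measured by colorimetric kit 24 and 48 h after inhibitor addition; relative oxalate = oxalate with inhibitor over oxalate without inhibitor; negative values mean below detection limit; mean of three/four replicates ± SD.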

For series [2], the system named is Hepatocyte. Description: Cytotoxicity against hyperoxaluric-primary hepatocyte isolated from Grhpr-knockdown PH2 C57BL/6 mouse assessed as cell death at 10 uM by MTS assay. The class given is toxicity, cell-based. Particulars: hepatocytes, Grhpr-knockdown PH2 (primary hyperoxaluria type 2). A digest of the protocol: (§2)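 Primary hepatocytes from Agxt1-/- (PH1, 5 mM glycolate), Grhpr-/- (PH2, 10 mM glycolate) or Hoga1-/- (PH3, 10 mM hydroxyproline) mice, incubated with inhibitor at 10 μM; viability followed through the oxalate assay by MTS tetrazolium method.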
For orientation: Formazan colour is commonly taken as a measure of viable cells.

A short description of series [3]: Inhibition of GO/LDHA in hyperoxaluric-primary hepatocyte isolated from Grhpr-knockdown PH2 C57BL/6 mouse measured at 48 hrs in the presence of 10 mM glycolate. The class given is cell-based. A digest of the protocol:
(§3)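 Grhpr-/- hepatocytes with 10 mM glycolate; eight inhibitor concentrations per replicate; colorimetric extracellular oxalate at 24 or 48 h; EC50 as mean of three/four replicates ± SD.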

In series [4] the test system is HEK293. Put plainly: Cytotoxicity against HEK293 cells assessed as reduction in cell viability upto 50 uM measured after 48 hrs by MTT assay. The class given is toxicity, cell-based. To be noted: human, hek293, 48 h.
Series [5] is described as follows: Inhibition of GO/LDHA in hyperoxaluric-primary hepatocyte isolated from Agxt1 knockdown PH1 C57BL/6 mouse measured at 48 hrs in the presence of 5 mM glycolate. Type of series: cell-based. A digest of the protocol:
(§4)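 Agxt1-/- hepatocytes with 5 mM glycolate; eight inhibitor concentrations per replicate; extracellular oxalate measured colorimetrically at 24 or 48 h; EC50 as mean of three/four replicates ± SD.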

The target of series [6] is T1, L-lactate dehydrogenase B chain (Homo sapiens, UniProt P07195). Put plainly: Non-competitive inhibition of human recombinant LDHB assessed as inhibition constant using varying concentration of pyruvate as substrate preincubated for 10 mins followed by substrate addition and measured every 60 sec for 10 mins in the presence of NADH by fluorescence assay.
T1 sequence (P07195 whole entry): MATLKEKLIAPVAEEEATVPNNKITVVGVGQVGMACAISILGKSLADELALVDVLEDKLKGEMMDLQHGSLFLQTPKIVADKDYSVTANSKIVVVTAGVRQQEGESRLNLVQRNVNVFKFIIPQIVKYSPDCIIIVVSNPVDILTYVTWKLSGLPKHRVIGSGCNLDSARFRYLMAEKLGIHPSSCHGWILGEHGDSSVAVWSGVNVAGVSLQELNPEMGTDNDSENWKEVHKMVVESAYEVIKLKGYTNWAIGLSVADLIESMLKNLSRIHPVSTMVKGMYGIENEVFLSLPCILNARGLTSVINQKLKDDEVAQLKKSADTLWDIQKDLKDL
Series [7] deals with T2, 2-Hydroxyacid oxidase 1 (Mus musculus, UniProt Q9WU19).
T2 sequence (Q9WU19 whole entry): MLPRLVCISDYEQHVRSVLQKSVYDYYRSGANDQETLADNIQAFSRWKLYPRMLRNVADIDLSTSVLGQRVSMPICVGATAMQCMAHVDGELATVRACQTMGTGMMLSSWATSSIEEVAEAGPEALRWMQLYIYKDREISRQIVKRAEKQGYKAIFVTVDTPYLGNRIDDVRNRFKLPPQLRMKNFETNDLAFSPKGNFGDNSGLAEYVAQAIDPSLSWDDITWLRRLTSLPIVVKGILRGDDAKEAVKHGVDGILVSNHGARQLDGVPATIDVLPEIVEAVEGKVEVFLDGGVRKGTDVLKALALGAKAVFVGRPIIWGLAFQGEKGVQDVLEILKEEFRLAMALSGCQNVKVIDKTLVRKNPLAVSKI
Description: Non-competitive mixed inhibition of N-terminal His-tagged mouse recombinant glycolate oxidase expressed in Escherichia coli BL21 (DE3) cells assessed as inhibition constant using varying concentration of glycolate as substrate measured every 60 sec for 15 mins by Amplex red and horseradish peroxidase based fluorescence assay.

Series [8] concerns the target T2, 2-Hydroxyacid oxidase 1. Description: Inhibition of N-terminal His-tagged mouse recombinant glycolate oxidase expressed in Escherichia coli BL21 (DE3) cells using glycolate as substrate preincubated for 10 mins followed by substrate addition and measured after 10 mins by Amplex red and horseradish peroxidase based fluorescence assay.
In series [9] the test system is Hepatocyte. Description: Cytotoxicity against hyperoxaluric-primary hepatocyte isolated from Hoga1-knockdown PH3 C57BL/6 mouse assessed as cell death at 10 uM by MTS assay. Type of series: toxicity, cell-based. Particulars: hepatocytes, Hoga1-knockdown PH3, 10 µM. A digest of the protocol:
as §2

The nature of series [10]: Inhibition of GO/LDHA in hyperoxaluric-primary hepatocyte isolated from Agxt1 knockdown PH1 C57BL/6 mouse measured at 24 hrs in the presence of 5 mM glycolate. The class given is cell-based. A digest of the protocol: as §4
The target of series [11] is T1, L-lactate dehydrogenase B chain. Put plainly: Inhibition of human recombinant LDHB using pyruvate as substrate preincubated for 10 mins followed by substrate addition and measured every 60 sec for 10 mins in the presence of NADH by fluorescence assay.
In series [12] the test system is Hepatocyte. Put plainly: Cytotoxicity against hyperoxaluric-primary hepatocyte isolated from Agxt1-knockdown PH1 C57BL/6 mouse assessed as cell death at 10 uM by MTS assay. Type of series: toxicity, cell-based. Particulars: hepatocytes, Agxt1-knockdown PH1, 10 µM. The essentials:
as §2

Series [13] has as its target T3, 2-Hydroxyacid oxidase 1 (Mus musculus) (UniProt Q9WU19).
T3 sequence (whole entry): T2 sequence (Q9WU19 whole entry)
Description: Non-competitive mixed inhibition of N-terminal His-tagged mouse recombinant glycolate oxidase expressed in Escherichia coli BL21 (DE3) cells assessed as decrease in Vmax with increase in apparent Km using glycolate as substrate upto 60 microM.

Series [14] can be described thus: Inhibition of GO/LDHA in hyperoxaluric-primary hepatocyte isolated from Grhpr-knockdown PH2 C57BL/6 mouse measured at 24 hrs in the presence of 10 mM glycolate. Type of series: cell-based. The essentials:
as §3

Series [15] addresses T4, L-lactate dehydrogenase A chain (Homo sapiens, UniProt P00338). Put plainly: Non-competitive inhibition of human recombinant LDHA assessed as inhibition constant using varying concentration of pyruvate as substrate preincubated for 10 mins followed by substrate addition and measured every 60 sec for 10 mins in the presence of NADH by fluorescence assay.
The target in series [16] is T5, 2-Hydroxyacid oxidase 1 (Homo sapiens, UniProt Q9UJM8).
T5 sequence (Q9UJM8 whole entry): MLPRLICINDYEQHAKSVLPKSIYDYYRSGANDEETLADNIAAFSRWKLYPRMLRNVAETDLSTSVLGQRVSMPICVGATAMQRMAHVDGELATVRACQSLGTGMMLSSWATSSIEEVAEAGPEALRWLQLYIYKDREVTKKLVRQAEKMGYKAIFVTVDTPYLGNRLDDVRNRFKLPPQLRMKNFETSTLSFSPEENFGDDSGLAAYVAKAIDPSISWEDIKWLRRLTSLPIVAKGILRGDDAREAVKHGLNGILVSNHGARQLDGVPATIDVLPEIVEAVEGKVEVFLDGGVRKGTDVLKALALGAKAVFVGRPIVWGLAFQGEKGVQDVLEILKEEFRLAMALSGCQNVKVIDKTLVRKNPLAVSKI
Description: Non-competitive mixed inhibition of N-terminal His-tagged human recombinant glycolate oxidase expressed in Escherichia coli BL21 (DE3) cells assessed as inhibition constant using varying concentration of glycolate as substrate measured every 60 sec for 15 mins by Amplex red and horseradish peroxidase based fluorescence assay.

Series [17] concerns the target T5, 2-Hydroxyacid oxidase 1. Put plainly: Inhibition of N-terminal His-tagged human recombinant glycolate oxidase expressed in Escherichia coli BL21 (DE3) cells using glycolate as substrate preincubated for 10 mins followed by substrate addition and measured after 10 mins by Amplex red and horseradish peroxidase based fluorescence assay.
In series [18] the test system is Hepatocyte. Description: Inhibition of GO/LDHA in hyperoxaluric-primary hepatocyte isolated from Hoga1-knockdown PH3 C57BL/6 mouse assessed as relative oxalate output at 10 uM measured at 48 hrs in the presence of hydroxyproline relative to control. Type of series: cell-based. The essentials: (§5)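 Hoga1-/- mouse primary hepatocytes challenged with 10 mM hydroxyproline, inhibitor 10 μM; extracellular oxalate measured by colorimetric kit 24 and 48 h after dosing, given as ratio to oxalate without inhibitor; negative values are below detection limit; mean of three/four replicates ± SD.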

For series [19], the system named is Hepatocyte. Put plainly: Inhibition of GO/LDHA in hyperoxaluric-primary hepatocyte isolated from Grhpr-knockdown PH2 C57BL/6 mouse assessed as relative oxalate output at 10 uM measured at 24 hrs in the presence of glycolate relative to control. The class given is cell-based. The essentials:
(§6)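 Grhpr-/- mouse primary hepatocytes cultured with 10 mM glycolate, inhibitor at 10 μM; extracellular oxalate determined colorimetrically at 24 and 48 h post-treatment, expressed relative to untreated medium (RO); negative RO means below detection limit; three/four replicates, mean ± SD.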

Series [20] addresses T4, L-lactate dehydrogenase A chain. Put plainly: Non-competitive inhibition of human recombinant LDHA assessed as decrease in Vmax with no effect on Km using pyruvate as substrate upto 20 uM.
Series [21] has as its system Hepatocyte. Put plainly: Inhibition of GO/LDHA in hyperoxaluric-primary hepatocyte isolated from Agxt1 knockdown PH1 C57BL/6 mouse assessed as relative oxalate output at 10 uM measured at 48 hrs in the presence of glycolate relative to control. The class given is cell-based. A digest of the protocol: as §1
For series [22], the target named is T4, L-lactate dehydrogenase A chain. Put plainly: Inhibition of human recombinant LDHA using pyruvate as substrate preincubated for 10 mins followed by substrate addition and measured every 60 sec for 10 mins in the presence of NADH by fluorescence assay.
Series [23] has as its system Hepatocyte. Put plainly: Inhibition of GO/LDHA in hyperoxaluric-primary hepatocyte isolated from Grhpr-knockdown PH2 C57BL/6 mouse assessed as relative oxalate output at 10 uM measured at 48 hrs in the presence of glycolate relative to control. The class given is cell-based. The essentials: as §6
The subject of series [24] is Hepatocyte. Description: Inhibition of GO/LDHA in hyperoxaluric-primary hepatocyte isolated from Agxt1 knockdown PH1 C57BL/6 mouse assessed as relative oxalate output at 10 uM measured at 24 hrs in the presence of glycolate relative to control. The class given is cell-based. The essentials: as §1
In series [25] the test system is Hepatocyte. Put plainly: Inhibition of GO/LDHA in hyperoxaluric-primary hepatocyte isolated from Hoga1-knockdown PH3 C57BL/6 mouse assessed as relative oxalate output at 10 uM measured at 24 hrs in the presence of hydroxyproline relative to control. The class given is cell-based. A digest of the protocol: as §5
The target in series [26] is T6, 2-Hydroxyacid oxidase 1 (Homo sapiens) (UniProt Q9UJM8).
T6 sequence (whole entry): T5 sequence (Q9UJM8 whole entry)
Put plainly: Non-competitive mixed inhibition of N-terminal His-tagged human recombinant glycolate oxidase expressed in Escherichia coli BL21 (DE3) cells assessed as decrease in Vmax with increase in apparent Km using glycolate as substrate upto 60 microM.

For series [27], the target named is T7, Prostaglandin G/H synthase 2 (Homo sapiens, UniProt P35354).
T7 sequence (P35354 whole entry): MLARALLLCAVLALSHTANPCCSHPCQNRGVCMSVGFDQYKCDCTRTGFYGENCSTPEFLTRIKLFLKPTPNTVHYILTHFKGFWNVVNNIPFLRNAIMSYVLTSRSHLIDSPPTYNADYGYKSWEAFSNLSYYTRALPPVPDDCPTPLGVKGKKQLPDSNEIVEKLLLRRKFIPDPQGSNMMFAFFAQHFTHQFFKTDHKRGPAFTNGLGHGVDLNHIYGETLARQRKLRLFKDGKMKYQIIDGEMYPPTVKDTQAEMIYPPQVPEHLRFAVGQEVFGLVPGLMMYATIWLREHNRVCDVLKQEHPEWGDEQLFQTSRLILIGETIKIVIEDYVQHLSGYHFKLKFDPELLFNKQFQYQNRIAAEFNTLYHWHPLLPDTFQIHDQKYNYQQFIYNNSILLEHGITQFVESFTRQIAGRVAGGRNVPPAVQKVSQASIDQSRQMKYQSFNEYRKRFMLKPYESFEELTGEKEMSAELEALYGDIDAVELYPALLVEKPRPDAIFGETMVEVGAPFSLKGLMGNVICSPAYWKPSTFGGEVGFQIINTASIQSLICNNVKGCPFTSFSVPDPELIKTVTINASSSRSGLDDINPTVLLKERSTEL
Put plainly: Inhibition of human COX-2 using arachidonic acid as substrate measured every 60 sec for 10 mins by fluorescence based assay.

pEC50, pIC50, pKi: −log10 of the molar value. Calls of active or inactive are those of the source. The rule behind the calls is not given here.

What is called pEC50 is the EC50 on a negative log10 scale, so that one unit is a factor of ten. The pKi is the Ki on a negative log10 scale, so that one unit is a factor of ten. The term pIC50 denotes −log10 of the IC50, conventionally taken in molar units.

For `O=Cc1ccc(-c2ccc(O)c(C(=O)O)c2)o1`, the Activity is 60% in series [1]; “Non-Toxic” in [2]; “Non-Toxic” in series [4]; “Non-Toxic” in series [9]; “Non-Toxic” in series [12]. Also, the negative-log EC50 (pEC50) in [3] was 5.72; in [5], 5.08; in series [10], 5.46; in [14], 5.74. The pKi in series [6] is 4.89; in series [7], 5.10; in series [15], 5.85; in series [16], 4.74. Moreover, the results for the pIC50 in series [8] and in [11] were 4.84 and 4.54, respectively. Moreover, the inhibition entry in [13] is “Active”.

On to `N.O=C(O)c1cc(-c2ccc(CNc3ccc(Br)cc3)o2)ccc1O`, for which the pIC50 is 5.38 in series [17]; 6.22 in series [22]; 5.51 in series [8]; 5.96 in [11]; 4.46 in series [27]. The fold change (FC) is 0.18 in series [18]; 0.41 in series [19]; 0.57 in [21]; 0.56 in series [23]; 0.19 in series [24]; 0.26 in series [25]. Further, the Activity entry in series [2], in series [4], in series [9] and in [12] was “Non-Toxic” throughout. Further, the inhibition entry in [20] and in series [26] was “Active” each time. The figures for the pKi in series [15] and in series [16] were 6.05 and 5.96, respectively.

For `C#CCCCC(=O)Nc1ccc(C(=O)c2ccc(NCc3ccc(-c4ccc(O)c(C(=O)O)c4)o3)cc2)cc1.N`, the pIC50 was 5.62 in series [17]; 6.30 in [22]; 5.89 in series [8]; 6.52 in series [11]; 4.44 in series [27]. For the same compound, the fold change (FC) in [18] came out at 0.14; in series [19], 0.4; in [21] it was 0.79; in [23], 0.52; in series [24], 0.5; in series [25], 0.2. Moreover, the Activity result in series [2], in [4], in series [9] and in series [12] was “Non-Toxic” each time.
